Laboratory results published in ChEMBL document CHEMBL5096186, “Design, Synthesis, and Biological Evaluation of Novel Pyrimido[4,5-b]indole Derivatives Against Gram-Negative Multidrug-Resistant Pathogens” (J Med Chem, 2021).
In brackets after ≈: the same amount, converted by molar mass. Activity calls are given as the source filed them. The rule behind the calls is not given here.

Assays:
[1] = biological target: hERG (KCNH2) potassium channel (Homo sapiens, UniProt Q12809); test: Inhibition of hERG potassium channel assessed as maximum inhibition rate at 40 uM at -80 mV holding potential incubated for 120 seconds by whole cell-automated voltage clamp analysis assay relative to control; format: toxicity; conditions: time 120 sec
Sequence of hERG (KCNH2) potassium channel (Q12809 whole entry): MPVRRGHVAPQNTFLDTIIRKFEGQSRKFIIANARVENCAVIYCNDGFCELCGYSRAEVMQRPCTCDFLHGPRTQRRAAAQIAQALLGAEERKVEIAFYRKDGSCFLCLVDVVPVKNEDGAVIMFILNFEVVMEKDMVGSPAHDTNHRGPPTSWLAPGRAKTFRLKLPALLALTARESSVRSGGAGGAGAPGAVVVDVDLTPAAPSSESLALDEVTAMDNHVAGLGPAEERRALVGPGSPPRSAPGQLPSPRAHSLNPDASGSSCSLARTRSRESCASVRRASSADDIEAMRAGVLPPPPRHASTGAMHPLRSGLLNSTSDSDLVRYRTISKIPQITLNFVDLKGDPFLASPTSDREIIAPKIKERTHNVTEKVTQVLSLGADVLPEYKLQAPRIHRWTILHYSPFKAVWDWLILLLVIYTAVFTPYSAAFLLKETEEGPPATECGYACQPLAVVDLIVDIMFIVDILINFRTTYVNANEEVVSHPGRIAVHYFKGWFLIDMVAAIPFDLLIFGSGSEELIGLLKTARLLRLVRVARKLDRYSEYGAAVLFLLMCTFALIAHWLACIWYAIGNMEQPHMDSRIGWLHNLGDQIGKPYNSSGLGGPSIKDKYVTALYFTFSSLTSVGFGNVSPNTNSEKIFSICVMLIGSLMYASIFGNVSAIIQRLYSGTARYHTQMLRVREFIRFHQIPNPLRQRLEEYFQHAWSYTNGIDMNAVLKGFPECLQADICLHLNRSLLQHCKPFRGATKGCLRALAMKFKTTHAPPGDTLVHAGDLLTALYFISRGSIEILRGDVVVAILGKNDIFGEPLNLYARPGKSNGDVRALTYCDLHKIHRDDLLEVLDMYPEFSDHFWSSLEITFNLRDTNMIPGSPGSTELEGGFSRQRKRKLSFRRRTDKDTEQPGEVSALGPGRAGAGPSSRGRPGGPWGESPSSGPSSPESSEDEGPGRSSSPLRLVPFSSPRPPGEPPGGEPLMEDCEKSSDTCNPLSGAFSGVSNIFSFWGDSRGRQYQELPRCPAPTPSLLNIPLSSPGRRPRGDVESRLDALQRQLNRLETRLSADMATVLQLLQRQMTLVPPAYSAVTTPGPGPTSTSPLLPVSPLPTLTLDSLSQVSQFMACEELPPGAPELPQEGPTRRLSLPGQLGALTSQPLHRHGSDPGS
How it was run: (§1)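 Automated whole-cell patch clamp, holding potential −80 mV. Voltage protocol applied every 20 s. Baseline set with external solution containing 0.1% DMSO and stabilised 3 min. Compound applied until steady state, at least 3 min, then washout. Maximum tested concentration 40 μM, or 3 μM for cisapride as positive control.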

[2] = biological target: Voltage-gated inwardly rectifying potassium channel KCNH2 (Homo sapiens, UniProt Q12809); test: Inhibition of hERG potassium channel assessed as […] at -80 mV holding potential incubated for 120 seconds by whole cell-automated voltage clamp analysis assay; format: toxicity; how it was run: as §1
Sequence of Voltage-gated inwardly rectifying potassium channel KCNH2 (Q12809 whole entry): as above

[3] = test system: Escherichia coli; test: Antibacterial activity against ESBL-producing multidrug resistant Escherichia coli assessed as reduction in bacterial growth incubated for 18 to 20 hrs by CLSI based microdilution method; format: functional; conditions: time 18-20 hrs
How it was run: (§2)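 Broth microdilution per CLSI. Compounds dissolved in DMSO (levofloxacin and meropenem in water) as 64 μg/mL stock, then serial twofold dilutions in broth giving 64 to 0.008 μg/mL. […] Clinical isolates tested as several strains per group; racemic GP-1 served as positive control; values given as MIC ranges.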

[4] = test system: Escherichia coli; test: Antibacterial activity against multidrug resistant wild type Escherichia coli ATCC BAA-2340 assessed as reduction in bacterial growth incubated for 18 to 20 hrs by CLSI based microdilution method; format: functional; conditions: time 18-20 hrs; how it was run: as §2
[5] = test system: Escherichia coli; test: Antibacterial activity against multidrug resistant wild type Escherichia coli NCTC 13353 assessed as reduction in bacterial growth incubated for 18 to 20 hrs by CLSI based microdilution method; format: functional; conditions: time 18-20 hrs; how it was run: as §2
[6] = test system: Klebsiella pneumoniae; test: Antibacterial activity against KPC2-producing multidrug resistant Klebsiella pneumoniae assessed as reduction in bacterial growth incubated for 18 to 20 hrs by CLSI based microdilution method; format: functional; conditions: time 18-20 hrs; how it was run: as §2
[7] = test system: Klebsiella pneumoniae; test: Antibacterial activity agains wild type Klebsiella pneumoniae ATCC BAA-1705 assessed as reduction in bacterial growth incubated for 18 to 20 hrs by CLSI based microdilution method; format: functional; conditions: time 18-20 hrs
How it was run: (§3)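 CLSI broth microdilution. Compounds in DMSO (levofloxacin and meropenem in water), serial twofold dilutions in broth, 64 to 0.008 μg/mL. […] Results reported as MIC ranges across strains.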

[8] = test system: Klebsiella pneumoniae; test: Antibacterial activity agains wild type Klebsiella pneumoniae ATCC BAA-2470 assessed as reduction in bacterial growth incubated for 18 to 20 hrs by CLSI based microdilution method; format: functional; conditions: time 18-20 hrs; how it was run: as §2
[9] = test system: Acinetobacter baumannii; test: Antibacterial activity agains OXA23-producing multidrug resistant Acinetobacter baumannii assessed as reduction in bacterial growth incubated for 18 to 20 hrs by CLSI based microdilution method; format: functional; conditions: time 18-20 hrs; how it was run: as §2
[10] = test system: Acinetobacter baumannii; test: Antibacterial activity against wild type Acinetobacter baumannii NCTC 13304 assessed as reduction in bacterial growth incubated for 18 to 20 hrs by CLSI based microdilution method; format: functional; conditions: time 18-20 hrs; how it was run: as §2
[11] = test system: Pseudomonas aeruginosa; test: Antibacterial activity against IMP4-producing multidrug resistant Pseudomonas aeruginosa assessed as reduction in bacterial growth incubated for 18 to 20 hrs by CLSI based microdilution method; format: functional; conditions: time 18-20 hrs; how it was run: as §2
[12] = test system: Pseudomonas aeruginosa; test: Antibacterial activity against wild type Pseudomonas aeruginosa ATCC 27853 assessed as reduction in bacterial growth incubated for 18 to 20 hrs by CLSI based microdilution method; format: functional; conditions: time 18-20 hrs; how it was run: as §3
[13] = Metabolic stability in rat liver microsome assessed as elimination half life at 0.1 uM in presence of NADPH incubated upto 60 mins by LC-MS/MS analysis; format: ADME; conditions: liver microsomes, read-out: beta t1/2
How it was run: (§4)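 Compound at 0.1 μM final, in 0.01% DMSO with 0.005% BSA. Incubated with rat or human liver microsomes at 0.33 mg/mL in 0.1 M Tris-HCl, pH 7.4, with 5 mM MgCl₂ and 1 mM NADPH, at 37 °C. Samples at 0, 7, 17, 30 and 60 min quenched with cold methanol and analysed by LC-MS/MS. Half-life, Cl_int and MF% derived as previously described.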

[14] = Metabolic stability in human liver microsome assessed as elimination half life at 0.1 uM in presence of NADPH incubated upto 60 mins by LC-MS/MS analysis; format: ADME; conditions: liver microsomes, read-out: beta t1/2; how it was run: as §4
[15] = Metabolic stability in rat liver microsome assessed as intrinsic clearance at 0.1 uM in presence of NADPH incubated upto 60 mins by LC-MS/MS analysis; format: ADME; conditions: microsomes, 1 h; how it was run: as §4
[16] = Metabolic stability in human liver microsome assessed as intrinsic clearance at 0.1 uM in presence of NADPH incubated upto 60 mins by LC-MS/MS analysis; format: ADME; conditions: microsomes, 1 h; how it was run: as §4
[17] = Metabolic stability in rat liver microsome assessed as metabolic bioavailability at 0.1 uM in presence of NADPH incubated upto 60 mins by LC-MS/MS analysis; format: ADME; conditions: liver microsomes; how it was run: as §4
[18] = Metabolic stability in human liver microsome assessed as metabolic bioavailability at 0.1 uM in presence of NADPH incubated upto 60 mins by LC-MS/MS analysis; format: ADME; conditions: liver microsomes; how it was run: as §4
[19] = AUC (0 to infinity) in Sprague-Dawley rat at 5 mg/kg, iv measured upto 24 hrs by LC-MS/MS analysis; format: ADME, organism-based; parameters: time < 24 hrs, dose 5 mg/kg, route iv; conditions: in vivo
How it was run: (§5)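 Male Sprague-Dawley rats, n = 3 per group, single intravenous dose. For 4 mg/kg: 180–280 g rats, vehicle 5% DMSO + 5% EtOH + 40% PEG300 + 50% saline, blood from the retrobulbar vein at 0.05–24 h. For 5 and 20 mg/kg: 180–300 g rats, vehicle 5% DMSO + 5% solutol + 90% saline, sampled at 0.083–24 h. Plasma quantified by LC/MS/MS. Parameters from mean plasma concentration by noncompartmental analysis; values are mean ± standard deviation.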

[20] = AUC (0 to infinity) in Sprague-Dawley rat at 20 mg/kg, iv measured upto 24 hrs by LC-MS/MS analysis; format: ADME, organism-based; parameters: dose 20 mg/kg, time < 24 hrs, route iv; conditions: in vivo; how it was run: as §5
[21] = Elimination half life in Sprague-Dawley rat at 5 mg/kg, iv measured upto 24 hrs by LC-MS/MS analysis; format: ADME, organism-based; conditions: in vivo, read-out: beta t1/2 (converted); how it was run: as §5
[22] = Elimination half life in Sprague-Dawley rat at 20 mg/kg, iv measured upto 24 hrs by LC-MS/MS analysis; format: ADME, organism-based; conditions: in vivo, read-out: beta t1/2 (converted); how it was run: as §5
[23] = MRT in Sprague-Dawley rat at 5 mg/kg, iv measured upto 24 hrs by LC-MS/MS analysis; format: ADME, organism-based; conditions: in vivo; how it was run: as §5
[24] = MRT in Sprague-Dawley rat at 20 mg/kg, iv measured upto 24 hrs by LC-MS/MS analysis; format: ADME, organism-based; conditions: in vivo; how it was run: as §5
[25] = Clearance in Sprague-Dawley rat at 5 mg/kg, iv measured upto 24 hrs by LC-MS/MS analysis; format: ADME, organism-based; conditions: in vivo; how it was run: as §5
[26] = Clearance in Sprague-Dawley rat at 20 mg/kg, iv measured upto 24 hrs by LC-MS/MS analysis; format: ADME, organism-based; conditions: in vivo; how it was run: as §5
[27] = Volume of distribution at the steady state in Sprague-Dawley rat at 5 mg/kg, iv measured upto 24 hrs by LC-MS/MS analysis; format: ADME, organism-based; conditions: in vivo, read-out: Vdss; how it was run: as §5
[28] = Volume of distribution at the steady state in Sprague-Dawley rat at 20 mg/kg, iv measured upto 24 hrs by LC-MS/MS analysis; format: ADME, organism-based; conditions: in vivo, read-out: Vdss; how it was run: as §5
[29] = Cytotoxicity against human L02 cells assessed as cell viability measured for 48 hrs by CCK-8 assay; format: toxicity, cell-based
How it was run: (§6)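 Cells seeded at 1 × 10⁴ per well and grown for 48 h. Then exposed to test articles at 1–200 μM for another 48 h (n = 6). Viability by CCK-8 added for 2 h, absorbance read at 450 nm. CC50 calculated and reported as the mean.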

[30] = Cytotoxicity against human HEK293 cells assessed as cell viability measured for 48 hrs by CCK-8 assay; format: toxicity, cell-based; how it was run: as §6
[31] = test system: Acinetobacter baumannii; test: Antibacterial activity against OXA23-producing multidrug resistant Acinetobacter baumannii infected in iv dosed kunming mouse measured after 24 hrs; format: functional, organism-based; conditions: dose 10-30 mg/kg, DDE = dose-dependent effect
How it was run: (§7)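 Neutropenic thigh model in Kunming mice (18−22 g, half male/half female; 8 per dosed group, 13 vehicle). Cyclophosphamide given ip 4 days (150 mg/kg) and 1 day (100 mg/kg) before infection. Right posterior thigh injected im with 0.1 mL of 10⁷ cfu/mL OXA-23 MDR A. baumannii clinical isolate. Iv tail dosing at 10, 20, 30 mg/kg 2 h post-infection; levofloxacin 30 mg/kg iv; saline vehicle. Thighs homogenised in saline for cfu after 24 h.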

[32] = test system: Acinetobacter baumannii; test: Bactericidal activity against OXA23-producing multidrug resistant Acinetobacter baumannii infected in dosed kunming mouse at 30 mg/kg, iv measured after 24 hrs; format: functional, organism-based; how it was run: as §7

CNc1cc(F)cc2c1[nH]c1nc(Oc3cnc(C)nc3)nc(N3CC(=C(C)[C@@H](C)N)C3)c12
inhibition at 2 min, 40 µM [1]: 18.3%
IC50 [2]: > 40 µM
MIC [3]: 0.5 µg/mL (≈ 1.11 µM)
MIC [4]: 0.5 µg/mL (≈ 1.11 µM)
MIC [5]: 0.125 µg/mL (≈ 0.279 µM)
MIC [6]: 2 µg/mL (≈ 4.46 µM)
MIC [7]: 4 µg/mL (≈ 8.92 µM)
MIC [8]: 2 µg/mL (≈ 4.46 µM)
MIC [9]: 0.25 µg/mL (≈ 0.557 µM)
MIC [10]: 0.25 µg/mL (≈ 0.557 µM)
MIC [11]: 4 µg/mL (≈ 8.92 µM)
MIC [12]: 2 µg/mL (≈ 4.46 µM)
half-life at 0.1 µM [13]: 8.3 min
half-life at 0.1 µM [14]: 1.23 h
CLH [15]: 252 mL/min/g
CLH [16]: 28.4 mL/min/g
Fh at 1 h, 0.1 µM [17]: 15%
Fh at 1 h, 0.1 µM [18]: 40.8%
AUC(0-inf) [19]: 1100 ng·h/mL
AUC(0-inf) [20]: 5790 ng·h/mL
half-life [21]: 8.5 h
half-life [22]: 5.9 h
MRT [23]: 7.8 h
MRT [24]: 3.1 h
clearance [25]: 76.6 mL/min/kg
clearance [26]: 57.7 mL/min/kg
Vd [27]: 35.7 L/kg
Vd [28]: 10.8 L/kg
CC50 at 48 h [29]: 16 µM
CC50 at 48 h [30]: 19 µM
Activity [31]: Dde
Activity [32]: Active
